Measurements as given in ChEMBL document CHEMBL1151818, “Antimalarial peptides from marine cyanobacteria: isolation and structural elucidation of gallinamide A” (J Nat Prod, 2009).
pIC50: −log10 of the molar value. Calls of active or inactive are those of the source. The rule behind the calls is not given here. Non-standard residues stand in square brackets, D forms with d. Residues, ends and D or L forms follow the SMILES beside them. *: point of attachment. X1 = COC1=CC(=O)N(C(=O)[C@@H](O*)C(C)C)[C@H]1Cc1ccccc1; NMe2Val = CC(C)[C@@H](C(=O)*)N(C)C; NMeV = CN[C@H](C(=O)O)C(C)C

Assays:
Trypanosoma cruzi = test: Antitrypanosomal activity against Trypanosoma cruzi at 16.9 uM; format: functional, organism-based
Method in brief: (§1)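 In vitro assay; 16.9 µM was the highest concentration tested.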

Plasmodium falciparum = test: Antimalarial activity against chloroquine-resistant Plasmodium falciparum W2; format: functional, organism-based
[1] = Cytotoxicity against african green monkey Vero cells; format: cell-based; conditions: chlorocebus sabaeus, read-out: TC50 (the source's name)
Leishmania donovani = test: Antileishmanial activity against Leishmania donovani; format: functional, organism-based
NCI-H460 [2] = test: Cytotoxicity against human NCI-H460 cells at 16.9 uM; format: functional, cell-based; method in brief: as §1
N2a = test: Cytotoxicity against mouse Neuro2a cells at 16.9 uM; format: functional, cell-based; method in brief: as §1
NCI-H460 [3] = test: Cytotoxicity against human NCI-H460 cells; format: functional; conditions: read-out: TC50 (the source's name); method in brief: as §1

## CC1CS(=O)(=O)CCN1/N=C/c1ccc([N+](=O)[O-])o1 (stereo not given) [NIFURTIMOX]
Trypanosoma cruzi
  pIC50: 4.87

## CC[C@H](C)[C@@H](C(=O)O[C@@H](CC(C)C)C(=O)N[C@@H](CC(C)C)C(=O)N[C@@H](C)/C=C/C(=O)N1C(=O)C=C(OC)[C@@H]1C)N(C)C [GALLINAMIDE A]
Plasmodium falciparum
  pIC50: 5.08
[1]
  CC50: 10.4 µM
Leishmania donovani
  pIC50: 5.03
Trypanosoma cruzi
  pIC50: < 4.77
NCI-H460 [2]
  Activity: inactive
N2a
  Activity: inactive

## C[C@@H]1[C@H](O)[C@@H](C)/C=C/C=C/C=C/C=C/C=C/C=C/C=C/[C@H](O[C@@H]2O[C@H](C)[C@@H](O)[C@H](N)[C@@H]2O)C[C@@H]2O[C@](O)(C[C@@H](O)C[C@@H](O)[C@H](O)CC[C@@H](O)C[C@@H](O)CC(=O)O[C@H]1C)C[C@H](O)[C@H]2C(=O)O [AMPHOTERICIN B]
Leishmania donovani
  pIC50: 6.99

## COC1=CC(=O)N(C(=O)[C@@H](OC(=O)[C@@H]2CCCN2C(=O)[C@@H]2CCCN2C(=O)[C@H](C(C)C)N(C)C(=O)[C@@H](NC(=O)[C@H](C(C)C)N(C)C)C(C)C)C(C)C)[C@H]1Cc1ccccc1 [DOLASTATIN 15] (NMe2Val-V[NMeV]PP-X1)
Plasmodium falciparum
  Activity: Active
NCI-H460 [3]
  CC50: 0.0024 µM
